Here are results for nine compounds from PubChem BioAssay AID485279 (Sanford-Burnham Center for Chemical Genomics, 2010).

The subject of the assay is U2OS-GPR55 ERK1/2 phosphorylation, western blot. Description: downstream MAPK activation by GPR55 agonists – cell-based, U2OS-GPR55, western blot, mechanism study, SAR follow-up (AID 485279). Conditions: at 1 µM, stronger effect = higher value; for stimulation: measured here: ERK stimulation vs negative control. In short, it runs like this: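 Assay system: GPR55/beta-arrestin-GFP U2OS cells; Technique: fluorescent immunoblot, two colours; Dosing: single compound dose, 1 µM final; Controls: LPI 10 µM reference agonist; Schedule: 10 min compound exposure, room temperature.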
A general note: Immunoblotting shows a protein as a band on a membrane.

Activity calls are given as the source filed them.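 Rule for the calls: active = average efficacy above 50%; inactive = the rest.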

On to `Cc1cccc(N2CCN(C(=O)c3cc(S(=O)(=O)N(C)C)ccc3N3CCCC3)CC2)c1C`, for which the efficacy is 128% and the stimulation turned out to be 149%.
For `COc1ccccc1/C=C/C(=O)NC(=S)Nc1ccc(S(=O)(=O)N(C)c2ccccc2)cc1`, the efficacy is 259% and the stimulation is 201%.
Consider `COc1ccc(-c2csc(NC(=O)CSc3nnc4c(C)cc5ccccc5n34)n2)cc1`, for which the efficacy is 79.7% and the stimulation was 133%.
For `COc1ccc2cc(C)c3nnc(SCC(=O)Nc4nc(-c5ccc(F)cc5)cs4)n3c2c1`, the efficacy was 133% and the stimulation turned out to be 168%.
On the same counts, the results for `CN(C)S(=O)(=O)c1ccc(N2CCCC2)c(C(=O)N2CCN(c3ccc([N+](=O)[O-])cc3)CC2)c1` are 63.1% and 141%.
Turning to `Cc1occc1C(=O)Nc1ccc(OCc2ccccc2)cc1`, the efficacy is 69% and the stimulation is 127%.
As to `CC(C)Oc1ccc(S(=O)(=O)N2CCOCC2)cc1NC(=O)c1ccc(N2CCCC2=O)cc1`, the efficacy was 103% and the stimulation was found to be 143%.
Turning to `CCCN(CCC)Cc1c(C(=O)NN=Cc2c[nH]c3ccccc23)nnn1-c1nonc1N`, the efficacy was -65.3% (inactive) and the stimulation came to 77.7%.
For the compound `COc1ccc(S(=O)(=O)N2CCOCC2)cc1NC(=O)c1cc2c(s1)CCCC2`, the efficacy is 95.6% and the stimulation worked out at 135%.
